Results from ChEMBL document CHEMBL3045616, “Synthetic pyrazole derivatives as growth inhibitors of some phytopathogenic fungi” (J Agric Food Chem, 2007).

Tested on: Botrytis cinerea
Test: Antifungal activity against logarithmic phase of Botryotinia fuckeliana ATCC 48339 assessed as growth inhibition at 10 ug/ml measured at 5 days post-drug treatment
Type: functional
Conditions: ATCC 48339, 120 h, read-out: GI
Method in brief: (§1)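 Log-phase mycelium (from 10 mm stationary-phase disks grown on cellophane over PDA, pH 5.6, 26 ± 1 °C) moved to PDA with compound added from DMSO stock at 45 °C. Final concentrations were 10, 50 or 100 µg mL^-1, with 0.1% DMSO in test and control media. Colony diameter was read daily for 5 days, in triplicate, as % of untreated control.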

Structure (SMILES)	inhibition of growth at 10 µg/mL [%]
O=C(Nc1ccccc1)c1ccccc1I [BENODANIL]	6.3
Cc1c(C(=O)O)c(C(=O)NC(C)(C)C)nn1-c1c(Cl)cc(C(F)(F)F)cc1Cl	17.3
Cc1c(C(=O)O)c(C(=O)NC2CC2)nn1C	3
Cc1onc(C(=O)NC(C)(C)C)c1C(=O)O	4.3
O=c1c2cn[nH]c2[nH]c(=S)n1-c1cccc(C(F)(F)F)c1	0.5
CCOC(=O)c1cn[nH]c1NC(=S)Nc1cccc(Cl)c1	56
Cc1c(C(=O)O)c(C(=O)NC(C)(C)C)nn1-c1ccccc1	39.5
CCOC(=O)c1cn[nH]c1NC(=S)Nc1ccc([N+](=O)[O-])cc1	13.2
CCOC(=O)c1cn[nH]c1NC(=S)NCc1ccccc1	0
O=c1c2cn[nH]c2[nH]c(=S)n1-c1ccccc1Cl	40
CCOC(=O)c1cn[nH]c1NC(=S)Nc1ccccc1Cl	4.3
Cc1onc(C(=O)NC2CC2)c1C(=O)O	3.8
CCCCNC(=S)Nc1[nH]ncc1C(=O)OCC	4.7
O=c1c2cn[nH]c2[nH]c(=S)n1Cc1ccccc1	13.5

Tested on: Globisporangium ultimum
Test: Antifungal activity against logarithmic phase of Pythium ultimum ATCC 58812 assessed as growth inhibition at 10 ug/ml measured at 5 days post-drug treatment
Type: functional
Conditions: ATCC 58812, 120 h, read-out: GI
Method in brief: as §1

Structure (SMILES)	inhibition of growth at 10 µg/mL [%]
Cc1c(C(=O)O)c(C(=O)NC(C)(C)C)nn1-c1c(Cl)cc(C(F)(F)F)cc1Cl	1.9
Cc1onc(C(=O)NC(C)(C)C)c1C(=O)O	9.7
O=c1c2cn[nH]c2[nH]c(=S)n1-c1cccc(C(F)(F)F)c1	17.2
COC(=O)c1c(C(=O)NC2CC2)nn(C)c1C	4.8
CCOC(=O)c1cn[nH]c1NC(=S)Nc1cccc(Cl)c1	32.9
Cc1c(C(=O)O)c(C(=O)NC(C)(C)C)nn1-c1ccccc1	12.1
CCOC(=O)c1cn[nH]c1NC(=S)Nc1ccc([N+](=O)[O-])cc1	27.2
CCOC(=O)c1cn[nH]c1NC(=S)NCc1ccccc1	3.7
CCOC(=O)c1cn[nH]c1NC(=S)Nc1ccccc1Cl	66.5
Cc1onc(C(=O)NC2CC2)c1C(=O)O	46
O=c1c2cn[nH]c2[nH]c(=S)n1Cc1ccccc1	44.1

Tested on: Globisporangium ultimum
Test: Antifungal activity against logarithmic phase of Pythium ultimum ATCC 58812 assessed as growth inhibition at 50 ug/ml measured at 5 days post-drug treatment
Type: functional
Conditions: ATCC 58812, 120 h, read-out: GI
Method in brief: as §1

Structure (SMILES)	inhibition of growth at 50 µg/mL [%]
Cc1c(C(=O)O)c(C(=O)NC(C)(C)C)nn1-c1c(Cl)cc(C(F)(F)F)cc1Cl	37.9
Cc1c(C(=O)O)c(C(=O)NC2CC2)nn1C	6.6
Cc1onc(C(=O)NC(C)(C)C)c1C(=O)O	15.8
O=c1c2cn[nH]c2[nH]c(=S)n1-c1cccc(C(F)(F)F)c1	34.5
COC(=O)c1c(C(=O)NC2CC2)nn(C)c1C	4.3
CCOC(=O)c1cn[nH]c1NC(=S)Nc1cccc(Cl)c1	38.1
Cc1c(C(=O)O)c(C(=O)NC(C)(C)C)nn1-c1ccccc1	82.3
CCOC(=O)c1cn[nH]c1NC(=S)Nc1ccc([N+](=O)[O-])cc1	36
CCOC(=O)c1cn[nH]c1NC(=S)NCc1ccccc1	34.6
CCOC(=O)c1cn[nH]c1NC(=S)Nc1ccccc1Cl	68.7
Cc1onc(C(=O)NC2CC2)c1C(=O)O	46.6
O=c1c2cn[nH]c2[nH]c(=S)n1Cc1ccccc1	64.6

Tested on: Pyricularia grisea
Test: microbe, parasite or virus in culture
Type: functional
Conditions: ATCC 64413, 120 h, read-out: GI

Structure (SMILES)	inhibition of growth at 10 µg/mL [%]
CCOC(=O)c1cn[nH]c1NC(=S)Nc1cccc(Cl)c1	16.6
Cc1c(C(=O)O)c(C(=O)NC(C)(C)C)nn1-c1ccccc1	0.6
CCOC(=O)c1cn[nH]c1NC(=S)Nc1ccc([N+](=O)[O-])cc1	13
CCOC(=O)c1cn[nH]c1NC(=S)NCc1ccccc1	15.8
CCOC(=O)c1cn[nH]c1NC(=S)Nc1ccccc1Cl	48.7
O=c1c2cn[nH]c2[nH]c(=S)n1Cc1ccccc1	0.5

Tested on: Botrytis cinerea
Test: Antifungal activity against logarithmic phase of Botryotinia fuckeliana ATCC 48339 assessed as growth inhibition at 50 ug/ml measured at 5 days post-drug treatment
Type: functional
Conditions: ATCC 48339, 120 h, read-out: GI
Method in brief: as §1

Structure (SMILES)	inhibition of growth at 50 µg/mL [%]
O=C(Nc1ccccc1)c1ccccc1I [BENODANIL]	91.2
Cc1c(C(=O)O)c(C(=O)NC(C)(C)C)nn1-c1c(Cl)cc(C(F)(F)F)cc1Cl	22.6
Cc1c(C(=O)O)c(C(=O)NC2CC2)nn1C	9.9
Cc1onc(C(=O)NC(C)(C)C)c1C(=O)O	13.3
O=c1c2cn[nH]c2[nH]c(=S)n1-c1cccc(C(F)(F)F)c1	1
COC(=O)c1c(C(=O)NC2CC2)nn(C)c1C	4
CCOC(=O)c1cn[nH]c1NC(=S)Nc1cccc(Cl)c1	56.8
Cc1c(C(=O)O)c(C(=O)NC(C)(C)C)nn1-c1ccccc1	43.1
CCOC(=O)c1cn[nH]c1NC(=S)Nc1ccc([N+](=O)[O-])cc1	33
CCOC(=O)c1cn[nH]c1NC(=S)NCc1ccccc1	26
O=c1c2cn[nH]c2[nH]c(=S)n1-c1ccccc1Cl	63.8
CCOC(=O)c1cn[nH]c1NC(=S)Nc1ccccc1Cl	30.9
CCCCNC(=S)Nc1[nH]ncc1C(=O)OCC	15.1
O=c1c2cn[nH]c2[nH]c(=S)n1Cc1ccccc1	23.4

Tested on: Pyricularia grisea
Test: microbe, parasite or virus in culture
Type: functional, organism-based
Conditions: ATCC 64413, 120 h

Structure (SMILES)	IC50 [µM]
CCOC(=O)c1cn[nH]c1NC(=S)Nc1ccccc1Cl	48

Tested on: Botrytis cinerea
Test: Antifungal activity against logarithmic phase of Botryotinia fuckeliana ATCC 48339 assessed as growth inhibition measured at 5 days post-drug treatment
Type: functional, organism-based
Conditions: ATCC 48339, 120 h
Method in brief: (§2)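 Log-phase mycelium grown on cellophane over PDA (pH 5.6, 26 ± 1 °C) moved to PDA containing compound at 10, 50 and 100 µg mL^-1 final, with 0.1% DMSO in test and control media. Colony diameter was measured daily for 5 days, in triplicate, relative to untreated controls. IC50 came from curves of activity (%) versus log inhibitor concentration.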

Structure (SMILES)	IC50 [µM]
O=C(Nc1ccccc1)c1ccccc1I [BENODANIL]	66
CCOC(=O)c1cn[nH]c1NC(=S)Nc1cccc(Cl)c1	31
O=c1c2cn[nH]c2[nH]c(=S)n1-c1ccccc1Cl	83

Tested on: Globisporangium ultimum
Test: Antifungal activity against logarithmic phase of Pythium ultimum ATCC 58812 assessed as growth inhibition at 100 ug/ml measured at 5 days post-drug treatment
Type: functional
Conditions: ATCC 58812, 120 h, read-out: GI
Method in brief: as §1

Structure (SMILES)	inhibition of growth at 100 µg/mL [%]
Cc1c(C(=O)O)c(C(=O)NC(C)(C)C)nn1-c1c(Cl)cc(C(F)(F)F)cc1Cl	54.7
Cc1c(C(=O)O)c(C(=O)NC2CC2)nn1C	11.4
Cc1onc(C(=O)NC(C)(C)C)c1C(=O)O	40.2
O=c1c2cn[nH]c2[nH]c(=S)n1-c1cccc(C(F)(F)F)c1	57.8
COC(=O)c1c(C(=O)NC2CC2)nn(C)c1C	7.7
CCOC(=O)c1cn[nH]c1NC(=S)Nc1cccc(Cl)c1	60.8
Cc1c(C(=O)O)c(C(=O)NC(C)(C)C)nn1-c1ccccc1	83.4
CCOC(=O)c1cn[nH]c1NC(=S)Nc1ccc([N+](=O)[O-])cc1	63.4
CCOC(=O)c1cn[nH]c1NC(=S)NCc1ccccc1	38.3
CCOC(=O)c1cn[nH]c1NC(=S)Nc1ccccc1Cl	70
Cc1onc(C(=O)NC2CC2)c1C(=O)O	53.5
CCCCNC(=S)Nc1[nH]ncc1C(=O)OCC	10.4
O=c1c2cn[nH]c2[nH]c(=S)n1Cc1ccccc1	78

Tested on: Botrytis cinerea
Test: Antifungal activity against logarithmic phase of Botryotinia fuckeliana ATCC 48339 assessed as growth inhibition at 100 ug/ml measured at 5 days post-drug treatment
Type: functional
Conditions: ATCC 48339, 120 h, read-out: GI
Method in brief: as §1

Structure (SMILES)	inhibition of growth at 100 µg/mL [%]
O=C(Nc1ccccc1)c1ccccc1I [BENODANIL]	97.6
Cc1c(C(=O)O)c(C(=O)NC(C)(C)C)nn1-c1c(Cl)cc(C(F)(F)F)cc1Cl	27.5
Cc1c(C(=O)O)c(C(=O)NC2CC2)nn1C	19.8
Cc1onc(C(=O)NC(C)(C)C)c1C(=O)O	18.2
O=c1c2cn[nH]c2[nH]c(=S)n1-c1cccc(C(F)(F)F)c1	7.2
COC(=O)c1c(C(=O)NC2CC2)nn(C)c1C	3.2
CCOC(=O)c1cn[nH]c1NC(=S)Nc1cccc(Cl)c1	76.2
Cc1c(C(=O)O)c(C(=O)NC(C)(C)C)nn1-c1ccccc1	60.5
CCOC(=O)c1cn[nH]c1NC(=S)Nc1ccc([N+](=O)[O-])cc1	37.9
CCOC(=O)c1cn[nH]c1NC(=S)NCc1ccccc1	32
O=c1c2cn[nH]c2[nH]c(=S)n1-c1ccccc1Cl	66.2
CCOC(=O)c1cn[nH]c1NC(=S)Nc1ccccc1Cl	36
CCCCNC(=S)Nc1[nH]ncc1C(=O)OCC	32.4
O=c1c2cn[nH]c2[nH]c(=S)n1Cc1ccccc1	31.9

Tested on: Globisporangium ultimum
Test: Antifungal activity against logarithmic phase of Pythium ultimum Trow ATCC 58812 assessed as growth inhibition measured at 5 days post-drug treatment
Type: functional, organism-based
Conditions: ATCC 58812, 120 h
Method in brief: as §2

Structure (SMILES)	IC50 [µM]
Cc1c(C(=O)O)c(C(=O)NC(C)(C)C)nn1-c1ccccc1	79
O=c1c2cn[nH]c2[nH]c(=S)n1Cc1ccccc1	66

Tested on: Pyricularia grisea
Test: microbe, parasite or virus in culture
Type: functional
Conditions: ATCC 64413, 120 h, read-out: GI
Remark: another data set of the same source

Structure (SMILES)	inhibition of growth at 50 µg/mL [%]
Cc1c(C(=O)O)c(C(=O)NC(C)(C)C)nn1-c1c(Cl)cc(C(F)(F)F)cc1Cl	20.6
Cc1c(C(=O)O)c(C(=O)NC2CC2)nn1C	4.3
O=c1c2cn[nH]c2[nH]c(=S)n1-c1cccc(C(F)(F)F)c1	1.4
CCOC(=O)c1cn[nH]c1NC(=S)Nc1cccc(Cl)c1	18
Cc1c(C(=O)O)c(C(=O)NC(C)(C)C)nn1-c1ccccc1	3.8
CCOC(=O)c1cn[nH]c1NC(=S)Nc1ccc([N+](=O)[O-])cc1	15.6
CCOC(=O)c1cn[nH]c1NC(=S)NCc1ccccc1	35.6
CCOC(=O)c1cn[nH]c1NC(=S)Nc1ccccc1Cl	60.9
Cc1onc(C(=O)NC2CC2)c1C(=O)O	2.3
CCCCNC(=S)Nc1[nH]ncc1C(=O)OCC	8.6
O=c1c2cn[nH]c2[nH]c(=S)n1Cc1ccccc1	23.4

Tested on: Pyricularia grisea
Test: microbe, parasite or virus in culture
Type: functional
Conditions: ATCC 64413, 120 h, read-out: GI
Remark: another data set of the same source

Structure (SMILES)	inhibition of growth at 100 µg/mL [%]
Cc1c(C(=O)O)c(C(=O)NC(C)(C)C)nn1-c1c(Cl)cc(C(F)(F)F)cc1Cl	24.4
Cc1c(C(=O)O)c(C(=O)NC2CC2)nn1C	8.6
O=c1c2cn[nH]c2[nH]c(=S)n1-c1cccc(C(F)(F)F)c1	4.1
COC(=O)c1c(C(=O)NC2CC2)nn(C)c1C	3.4
CCOC(=O)c1cn[nH]c1NC(=S)Nc1cccc(Cl)c1	26
Cc1c(C(=O)O)c(C(=O)NC(C)(C)C)nn1-c1ccccc1	13.9
CCOC(=O)c1cn[nH]c1NC(=S)Nc1ccc([N+](=O)[O-])cc1	17.7
CCOC(=O)c1cn[nH]c1NC(=S)NCc1ccccc1	41.4
CCOC(=O)c1cn[nH]c1NC(=S)Nc1ccccc1Cl	67
Cc1onc(C(=O)NC2CC2)c1C(=O)O	8.97
CCCCNC(=S)Nc1[nH]ncc1C(=O)OCC	10
O=c1c2cn[nH]c2[nH]c(=S)n1Cc1ccccc1	44.4
